Results from ChEMBL document CHEMBL4689842, “EUbOPEN Chemogenomics Library wave 1” (2021).
“And” between values parts separate entries of the source, which are not always exact repeats. Identical values can stand only once.

System: HEK-293T
Test: Multiplex assay against HEK293T;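 on Population Tubulin-Different-Phenotype (%): share of the cells with healthy nuclei that show this phenotype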
Format: toxicity, cell-based
Conditions: human
How it was run: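 Live cells carried four stains from seeding: Hoechst33342, BioTracker Green Microtubule Cytoskeleton Dye, MitoTracker Red and Annexin V Alexa Fluor 680. They were imaged on a CQ1 microscope at 37°C and 5% CO2 after compound addition. Using CellPathfinder machine-learning gating, cells were split into Hoechst high-intensity objects or normal cells, normal cells into healthy, pyknosed or fragmented nuclei, and pyknosed cells into mitotic or apoptotic; tubulin, mitochondrial-mass and membrane-permeability phenotypes are per cents of healthy-nucleus cells.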

[1] = 12 h, 1 µM, compound concentration 1 uM, replicate 1
[2] = 12 h, 1 µM, compound concentration 1 uM, replicate 2
[3] = 12 h, 10 µM, compound concentration 10 uM, replicate 1
[4] = 12 h, 10 µM, compound concentration 10 uM, replicate 2
[5] = 24 h, 1 µM, compound concentration 1 uM, replicate 1
[6] = 24 h, 1 µM, compound concentration 1 uM, replicate 2
[7] = 24 h, 10 µM, compound concentration 10 uM, replicate 1
[8] = 24 h, 10 µM, compound concentration 10 uM, replicate 2
[9] = 48 h, 1 µM, compound concentration 1 uM, replicate 1
[10] = 48 h, 1 µM, compound concentration 1 uM, replicate 2
[11] = 48 h, 10 µM, compound concentration 10 uM, replicate 1
[12] = 48 h, 10 µM, compound concentration 10 uM, replicate 2

## CS(=O)(=O)N1CCCC(NC(=O)[C@H](CCC2CCCCC2)NC(=O)c2ccc(CNc3ncnc4c3nnn4-c3ccccc3)cc2)C1 (some centres not stated) [SR-301]
[1]
  Population Apoptotic (%): 26% and 51% and 37%
  Population Fragmented Nuclei (%): 13% and 14% and 15%
  Population Healthy Nuclei (%): 22% and 17% and 20%
  Population Hoechst High Intensity Objects (%): 13% and 14%
  Population Membrane Permeable-Phenotype (%): 8% and 3%
  Population Mitochondria Different-Phenotype (%): 85% and 84%
  Population Mitotic Cells (%): 73% and 48% and 62%
  Population Normal (%): 86% and 85%
  Population Pyknosed Nuclei (%): 64% and 67%
  Population Tubulin-Different-Phenotype (%): 46% and 57% and 55%
  Total Cell Count: 584 and 339 and 397
[2]
  Population Apoptotic (%): 20% and 16% and 18%
  Population Fragmented Nuclei (%): 5% and 8% and 4%
  Population Healthy Nuclei (%): 41% and 36% and 50%
  Population Membrane Permeable-Phenotype (%): 4% and 1% and 5%
  Population Mitochondria Different-Phenotype (%): 41% and 30%
  Population Mitotic Cells (%): 79% and 83% and 81%
  Population Normal (%): 94% and 98% and 96%
  Population Pyknosed Nuclei (%): 53% and 55% and 45%
  Population Tubulin-Different-Phenotype (%): 43% and 26% and 29%
  Total Cell Count: 247 and 189 and 243
[3]
  Population Apoptotic (%): 68% and 73%
  Population Fragmented Nuclei (%): 20% and 14% and 21%
  Population Healthy Nuclei (%): 6% and 12% and 9%
  Population Hoechst High Intensity Objects (%): 17%
  Population Membrane Permeable-Phenotype (%): 10%
  Population Mitochondria Different-Phenotype (%): 76% and 85% and 86%
  Population Mitotic Cells (%): 31% and 26%
  Population Normal (%): 82%
  Population Pyknosed Nuclei (%): 73% and 68%
  Population Tubulin-Different-Phenotype (%): 71% and 66%
  Total Cell Count: 404 and 541 and 467
[4]
  Population Apoptotic (%): 51% and 84% and 91%
  Population Fragmented Nuclei (%): 9% and 13% and 19%
  Population Healthy Nuclei (%): 28% and 26% and 20%
  Population Hoechst High Intensity Objects (%): 8% and 13% and 20%
  Population Mitochondria Different-Phenotype (%): 43% and 78% and 82%
  Population Normal (%): 92% and 86% and 79%
  Population Pyknosed Nuclei (%): 61% and 60%
  Population Tubulin-Different-Phenotype (%): 43% and 40% and 57%
  Total Cell Count: 225 and 185 and 216
[5]
  Population Apoptotic (%): 26% and 40% and 55%
  Population Fragmented Nuclei (%): 18% and 19%
  Population Healthy Nuclei (%): 19% and 18% and 14%
  Population Hoechst High Intensity Objects (%): 19% and 18% and 16%
  Population Membrane Permeable-Phenotype (%): 6% and 5% and 2%
  Population Mitochondria Different-Phenotype (%): 72% and 77% and 78%
  Population Mitotic Cells (%): 73% and 60% and 44%
  Population Normal (%): 80% and 81% and 83%
  Population Pyknosed Nuclei (%): 61% and 62% and 66%
  Population Tubulin-Different-Phenotype (%): 48% and 57% and 65%
  Total Cell Count: 594 and 385 and 349
[6]
  Population Apoptotic (%): 29% and 24%
  Population Fragmented Nuclei (%): 3% and 2% and 6%
  Population Healthy Nuclei (%): 64% and 67% and 57%
  Population Hoechst High Intensity Objects (%): 3% and 2%
  Population Membrane Permeable-Phenotype (%): 3% and 4%
  Population Mitochondria Different-Phenotype (%): 41% and 43% and 33%
  Population Mitotic Cells (%): 70% and 75%
  Population Normal (%): 96% and 97%
  Population Pyknosed Nuclei (%): 32% and 30% and 36%
  Population Tubulin-Different-Phenotype (%): 52% and 36% and 34%
  Total Cell Count: 298 and 240 and 293
[7]
  Population Apoptotic (%): 81% and 77% and 85%
  Population Fragmented Nuclei (%): 28% and 20% and 26%
  Population Healthy Nuclei (%): 3% and 5%
  Population Hoechst High Intensity Objects (%): 19% and 18% and 20%
  Population Membrane Permeable-Phenotype (%): 8% and 9% and 0%
  Population Mitochondria Different-Phenotype (%): 58% and 77% and 81%
  Population Mitotic Cells (%): 18% and 22% and 14%
  Population Normal (%): 80% and 81% and 79%
  Population Pyknosed Nuclei (%): 68% and 74% and 69%
  Population Tubulin-Different-Phenotype (%): 33% and 54%
  Total Cell Count: 495 and 531 and 410
[8]
  Population Apoptotic (%): 96% and 55% and 93%
  Population Fragmented Nuclei (%): 15% and 11%
  Population Healthy Nuclei (%): 36% and 42% and 39%
  Population Hoechst High Intensity Objects (%): 17% and 10% and 14%
  Population Membrane Permeable-Phenotype (%): 7% and 5% and 11%
  Population Mitochondria Different-Phenotype (%): 95% and 51% and 90%
  Population Normal (%): 82% and 89% and 85%
  Population Pyknosed Nuclei (%): 48% and 45%
  Population Tubulin-Different-Phenotype (%): 46% and 47% and 74%
  Total Cell Count: 210 and 253 and 187
[9]
  Population Apoptotic (%): 23% and 35% and 54%
  Population Fragmented Nuclei (%): 21% and 28% and 19%
  Population Healthy Nuclei (%): 17% and 11% and 15%
  Population Hoechst High Intensity Objects (%): 22% and 24%
  Population Membrane Permeable-Phenotype (%): 4% and 5%
  Population Mitochondria Different-Phenotype (%): 54% and 70% and 71%
  Population Mitotic Cells (%): 77% and 64% and 45%
  Population Normal (%): 77% and 75%
  Population Pyknosed Nuclei (%): 60% and 64%
  Population Tubulin-Different-Phenotype (%): 39% and 52%
  Total Cell Count: 604 and 398 and 345
[10]
  Population Apoptotic (%): 20% and 12%
  Population Fragmented Nuclei (%): 4% and 3%
  Population Healthy Nuclei (%): 82% and 80% and 81%
  Population Hoechst High Intensity Objects (%): 4% and 3%
  Population Membrane Permeable-Phenotype (%): 3% and 1%
  Population Mitochondria Different-Phenotype (%): 17% and 20% and 18%
  Population Mitotic Cells (%): 76% and 79% and 87%
  Population Normal (%): 95% and 96%
  Population Pyknosed Nuclei (%): 12% and 15%
  Population Tubulin-Different-Phenotype (%): 41% and 35% and 33%
  Total Cell Count: 527 and 453 and 385
[11]
  Population Apoptotic (%): 90% and 84% and 81%
  Population Fragmented Nuclei (%): 37% and 29% and 32%
  Population Healthy Nuclei (%): 2% and 3%
  Population Hoechst High Intensity Objects (%): 22% and 20% and 23%
  Population Membrane Permeable-Phenotype (%): 14% and 11%
  Population Mitochondria Different-Phenotype (%): 71% and 57% and 77%
  Population Mitotic Cells (%): 9% and 15% and 18%
  Population Normal (%): 77% and 79% and 76%
  Population Pyknosed Nuclei (%): 60% and 67% and 64%
  Population Tubulin-Different-Phenotype (%): 28% and 64% and 55%
  Total Cell Count: 401 and 536 and 484
[12]
  Population Apoptotic (%): 92% and 82% and 60%
  Population Fragmented Nuclei (%): 15% and 17% and 12%
  Population Healthy Nuclei (%): 52% and 54% and 64%
  Population Hoechst High Intensity Objects (%): 16% and 12% and 11%
  Population Membrane Permeable-Phenotype (%): 4% and 6%
  Population Mitochondria Different-Phenotype (%): 95% and 91% and 32%
  Population Normal (%): 83% and 87% and 88%
  Population Pyknosed Nuclei (%): 32% and 27% and 23%
  Population Tubulin-Different-Phenotype (%): 46% and 86% and 45%
  Total Cell Count: 209 and 191 and 306
